Results published in ChEMBL document CHEMBL3763072, “Structure activity relationship studies on chemically non-reactive glycine sulfonamide inhibitors of diacylglycerol lipase” (Bioorg Med Chem, 2016).
The source made the active and inactive calls. The calls are words filed in the database; no cut-off is given here.

Legend:
[1] = biological target: T1, Diacylglycerol lipase-alpha (Homo sapiens) (UniProt Q9Y4D2); test: Ratio of IC50 for full length human C-terminal HA-tagged DAGLalpha expressed in HEK293 cells assessed as reduction in intracellular 2-AG level to IC50 for full length human C-terminal HA-tagged DAGLalpha expressed in HEK293 cell membrane; type: cell-based
T1 sequence (whole entry): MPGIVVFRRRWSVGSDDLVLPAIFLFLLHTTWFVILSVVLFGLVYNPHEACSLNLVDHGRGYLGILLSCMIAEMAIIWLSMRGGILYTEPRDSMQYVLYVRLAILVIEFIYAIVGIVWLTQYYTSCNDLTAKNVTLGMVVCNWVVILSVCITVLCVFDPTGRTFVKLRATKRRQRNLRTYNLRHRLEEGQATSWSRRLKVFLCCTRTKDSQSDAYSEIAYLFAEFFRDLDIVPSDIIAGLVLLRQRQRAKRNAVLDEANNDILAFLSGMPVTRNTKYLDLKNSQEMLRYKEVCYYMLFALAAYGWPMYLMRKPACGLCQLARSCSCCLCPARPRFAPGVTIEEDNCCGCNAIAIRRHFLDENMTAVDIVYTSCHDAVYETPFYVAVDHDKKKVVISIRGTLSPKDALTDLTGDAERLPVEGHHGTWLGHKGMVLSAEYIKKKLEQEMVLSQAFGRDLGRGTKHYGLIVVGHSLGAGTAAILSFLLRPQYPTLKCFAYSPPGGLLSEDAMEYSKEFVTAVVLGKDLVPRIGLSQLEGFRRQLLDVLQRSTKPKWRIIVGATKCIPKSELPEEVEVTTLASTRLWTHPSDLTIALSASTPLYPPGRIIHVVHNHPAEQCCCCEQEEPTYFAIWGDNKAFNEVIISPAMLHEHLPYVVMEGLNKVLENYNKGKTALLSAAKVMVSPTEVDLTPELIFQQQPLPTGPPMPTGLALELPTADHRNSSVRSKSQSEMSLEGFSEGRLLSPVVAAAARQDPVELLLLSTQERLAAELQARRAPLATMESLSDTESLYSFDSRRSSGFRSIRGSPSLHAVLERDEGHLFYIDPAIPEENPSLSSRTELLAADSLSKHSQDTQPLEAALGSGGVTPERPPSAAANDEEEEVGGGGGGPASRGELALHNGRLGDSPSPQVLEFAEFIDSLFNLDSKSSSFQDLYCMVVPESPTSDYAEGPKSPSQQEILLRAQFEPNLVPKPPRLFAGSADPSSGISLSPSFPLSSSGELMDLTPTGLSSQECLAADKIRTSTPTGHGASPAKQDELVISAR

[2] = biological target: T2, Diacylglycerol lipase-alpha (Homo sapiens, UniProt Q9Y4D2); test: Inhibition of full length human C-terminal HA-tagged DAGLalpha expressed in HEK293 cells using DAG as substrate assessed as reduction in intracellular 2-AG level incubated for 20 mins by LC-MS analysis; type: cell-based
T2 sequence (Q9Y4D2 whole entry): T1 sequence (whole entry)

[3] = biological target: T2, Diacylglycerol lipase-alpha; test: Inhibition of full length human C-terminal HA-tagged DAGLalpha expressed in HEK293 cell membrane using DAG as substrate incubated for 20 mins by LC-MS analysis; type: cell-based
How it was run: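 Cell-free DAGL-α enzyme assay run at pH 6.5. IC50 values are reported, with replicate counts (n) given per value.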

[4] = biological target: Voltage-gated inwardly rectifying potassium channel KCNH2 (Homo sapiens, UniProt Q12809); test: Inhibition of human ERG expressed in HEK293 cells by thallium flux assay
[5] = biological target: Cytochrome P450 2C9 (Homo sapiens, UniProt P11712); test: Inhibition of CYP2C9 in human liver microsomes using diclofenac as substrate incubated for 10 mins by LC-MS analysis
[6] = biological target: Cytochrome P450 2D6 (Homo sapiens, UniProt P10635); test: Inhibition of CYP2D6 in human liver microsomes using dextromethorphan as substrate incubated for 7 mins by LC-MS analysis
[7] = biological target: Cytochrome P450 3A4 (Homo sapiens, UniProt P08684); test: Inhibition of CYP3A4 in human liver microsomes using midazolam as substrate incubated for 5 mins by LC-MS analysis
[8] = biological target: Cytochrome P450 2C19 (Homo sapiens, UniProt P33261); test: Inhibition of CYP2C19 in human liver microsomes using (S)-mephenytoin as substrate incubated for 5 mins by LC-MS analysis
[9] = Metabolic stability in rat liver microsomes assessed as residual compound at 3 uM preincubated for 2 mins followed by NADPH addition measured after 10 mins by LC-MS analysis; type: ADME; details: read-out: Stability
[10] = Metabolic stability in human liver microsomes assessed as residual compound at 3 uM preincubated for 2 mins followed by NADPH addition measured after 10 mins by LC-MS analysis; type: ADME; details: read-out: Stability
[11] = Half life in mouse at 10 mg/kg, po; type: ADME, organism-based; details: in vivo
[12] = test system: Mus musculus; test: AUC(infinity) in mouse at 10 mg/kg, ip; type: ADME, organism-based; set-up: dose 10 mg/kg, time infinity, route intraperitoneal; details: in vivo
[13] = Clearance in mouse at 1 mg/kg, iv; type: ADME, organism-based; details: in vivo
[14] = Tmax in mouse at 10 mg/kg, ip; type: ADME, organism-based; details: in vivo
[15] = Metabolic stability in mouse liver microsomes assessed as residual compound at 3 uM preincubated for 2 mins followed by NADPH addition measured after 10 mins by LC-MS analysis; type: ADME; details: read-out: Stability
[16] = Cmax in mouse at 10 mg/kg, po; type: ADME, organism-based; set-up: dose 10 mg/kg, route oral; details: in vivo
[17] = test system: Mus musculus; test: AUC(infinity) in mouse at 1 mg/kg, iv; type: ADME, organism-based; set-up: dose 1 mg/kg, route intravenous, time infinity; details: in vivo
[18] = biological target: T3, Diacylglycerol lipase-beta (Homo sapiens, UniProt Q8NCG7); test: Inhibition of DAGLbeta (unknown origin)
T3 sequence (Q8NCG7 whole entry): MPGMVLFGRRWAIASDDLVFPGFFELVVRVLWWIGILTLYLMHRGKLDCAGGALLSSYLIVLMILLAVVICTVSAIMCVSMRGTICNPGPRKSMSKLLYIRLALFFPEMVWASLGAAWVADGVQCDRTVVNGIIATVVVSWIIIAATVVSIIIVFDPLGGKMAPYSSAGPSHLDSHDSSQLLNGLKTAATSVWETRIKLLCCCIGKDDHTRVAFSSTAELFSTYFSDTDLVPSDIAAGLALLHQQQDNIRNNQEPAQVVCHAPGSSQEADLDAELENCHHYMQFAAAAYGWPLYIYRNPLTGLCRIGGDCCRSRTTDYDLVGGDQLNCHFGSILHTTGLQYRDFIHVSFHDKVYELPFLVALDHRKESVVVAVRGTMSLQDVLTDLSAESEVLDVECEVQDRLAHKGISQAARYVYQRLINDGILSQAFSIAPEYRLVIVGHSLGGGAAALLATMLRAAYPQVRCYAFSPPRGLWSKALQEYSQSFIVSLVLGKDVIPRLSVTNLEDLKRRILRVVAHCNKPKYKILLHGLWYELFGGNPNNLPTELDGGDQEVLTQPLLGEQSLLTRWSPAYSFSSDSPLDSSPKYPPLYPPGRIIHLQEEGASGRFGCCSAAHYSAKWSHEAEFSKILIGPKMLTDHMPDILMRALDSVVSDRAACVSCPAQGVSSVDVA

[19] = Cmax in mouse at 1 mg/kg, iv; type: ADME, organism-based; set-up: dose 1 mg/kg, route intravenous; details: in vivo
[20] = Half life in mouse at 10 mg/kg, ip; type: ADME, organism-based; details: in vivo
[21] = Cmax in mouse at 10 mg/kg, ip; type: ADME, organism-based; set-up: dose 10 mg/kg, route intraperitoneal; details: in vivo
[22] = test system: Mus musculus; test: Bioavailability in mouse at 10 mg/kg, ip; type: ADME, organism-based; details: in vivo
[23] = Oral bioavailability in mouse at 10 mg/kg; type: ADME, organism-based; details: in vivo
[24] = biological target: T4, Monoglyceride lipase (Homo sapiens) (UniProt Q99685); test: Inhibition of MAGL (unknown origin) at 30 uM
T4 sequence (whole entry): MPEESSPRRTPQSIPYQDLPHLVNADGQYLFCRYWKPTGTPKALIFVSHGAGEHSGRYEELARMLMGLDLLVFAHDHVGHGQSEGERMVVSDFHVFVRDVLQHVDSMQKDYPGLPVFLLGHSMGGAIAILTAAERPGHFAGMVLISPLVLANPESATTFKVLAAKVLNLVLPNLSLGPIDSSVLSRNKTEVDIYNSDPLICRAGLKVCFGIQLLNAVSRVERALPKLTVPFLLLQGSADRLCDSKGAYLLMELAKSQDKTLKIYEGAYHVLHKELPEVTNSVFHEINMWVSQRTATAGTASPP

[25] = Volume of distribution at steady state in mouse at 1 mg/kg, iv; type: ADME, organism-based; details: in vivo, read-out: Vdss
[26] = Half life in mouse at 1 mg/kg, iv; type: ADME, organism-based; details: in vivo
[27] = Tmax in mouse at 10 mg/kg, po; type: ADME, organism-based; details: in vivo
[28] = biological target: T5, Nuclear receptor subfamily 1 group I member 2 (Homo sapiens, UniProt O75469); test: Transactivation of human PXR expressed in human HepG2 cells after […] by luciferase reporter gene assay; type: ADME, cell-based
T5 sequence (O75469 whole entry): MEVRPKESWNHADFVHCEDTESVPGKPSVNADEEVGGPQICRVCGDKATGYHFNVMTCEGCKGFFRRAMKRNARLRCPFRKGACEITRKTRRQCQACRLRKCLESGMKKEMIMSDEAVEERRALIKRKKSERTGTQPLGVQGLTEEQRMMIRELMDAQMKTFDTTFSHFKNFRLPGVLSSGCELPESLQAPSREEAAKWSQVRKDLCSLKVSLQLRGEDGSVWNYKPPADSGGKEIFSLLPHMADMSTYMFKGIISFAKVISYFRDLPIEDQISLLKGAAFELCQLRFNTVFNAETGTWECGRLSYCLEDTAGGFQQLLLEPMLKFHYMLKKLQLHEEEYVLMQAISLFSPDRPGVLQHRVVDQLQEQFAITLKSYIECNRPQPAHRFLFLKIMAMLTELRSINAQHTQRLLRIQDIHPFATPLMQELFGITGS

[29] = biological target: T6, Pancreatic triacylglycerol lipase (Sus scrofa) (UniProt P00591); test: Inhibition of porcine pancreatic lipase at 30 uM
T6 sequence (whole entry): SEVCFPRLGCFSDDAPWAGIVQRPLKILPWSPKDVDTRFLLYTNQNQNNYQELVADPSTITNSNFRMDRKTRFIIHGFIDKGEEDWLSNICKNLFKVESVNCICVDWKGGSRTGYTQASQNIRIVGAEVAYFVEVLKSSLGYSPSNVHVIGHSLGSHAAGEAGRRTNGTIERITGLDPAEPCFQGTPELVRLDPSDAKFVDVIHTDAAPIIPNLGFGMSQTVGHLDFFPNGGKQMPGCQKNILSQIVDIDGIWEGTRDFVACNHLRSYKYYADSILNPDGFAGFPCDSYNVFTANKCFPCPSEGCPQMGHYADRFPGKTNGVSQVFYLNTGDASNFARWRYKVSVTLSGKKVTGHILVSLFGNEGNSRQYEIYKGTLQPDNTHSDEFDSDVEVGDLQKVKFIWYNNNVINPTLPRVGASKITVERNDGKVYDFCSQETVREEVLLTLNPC

[30] = AUC(infinity) in mouse at 10 mg/kg, po; type: ADME, organism-based; set-up: dose 10 mg/kg, route oral, time infinity; details: in vivo
[31] = test system: HEK293; test: Selectivity ratio of IC50 for full length human C-terminal HA-tagged DAGLalpha expressed in HEK293 cell membrane to IC50 for DAGLbeta (unknown origin); type: cell-based

Chain of Voltage-gated inwardly rectifying potassium channel KCNH2 (Q12809 whole entry): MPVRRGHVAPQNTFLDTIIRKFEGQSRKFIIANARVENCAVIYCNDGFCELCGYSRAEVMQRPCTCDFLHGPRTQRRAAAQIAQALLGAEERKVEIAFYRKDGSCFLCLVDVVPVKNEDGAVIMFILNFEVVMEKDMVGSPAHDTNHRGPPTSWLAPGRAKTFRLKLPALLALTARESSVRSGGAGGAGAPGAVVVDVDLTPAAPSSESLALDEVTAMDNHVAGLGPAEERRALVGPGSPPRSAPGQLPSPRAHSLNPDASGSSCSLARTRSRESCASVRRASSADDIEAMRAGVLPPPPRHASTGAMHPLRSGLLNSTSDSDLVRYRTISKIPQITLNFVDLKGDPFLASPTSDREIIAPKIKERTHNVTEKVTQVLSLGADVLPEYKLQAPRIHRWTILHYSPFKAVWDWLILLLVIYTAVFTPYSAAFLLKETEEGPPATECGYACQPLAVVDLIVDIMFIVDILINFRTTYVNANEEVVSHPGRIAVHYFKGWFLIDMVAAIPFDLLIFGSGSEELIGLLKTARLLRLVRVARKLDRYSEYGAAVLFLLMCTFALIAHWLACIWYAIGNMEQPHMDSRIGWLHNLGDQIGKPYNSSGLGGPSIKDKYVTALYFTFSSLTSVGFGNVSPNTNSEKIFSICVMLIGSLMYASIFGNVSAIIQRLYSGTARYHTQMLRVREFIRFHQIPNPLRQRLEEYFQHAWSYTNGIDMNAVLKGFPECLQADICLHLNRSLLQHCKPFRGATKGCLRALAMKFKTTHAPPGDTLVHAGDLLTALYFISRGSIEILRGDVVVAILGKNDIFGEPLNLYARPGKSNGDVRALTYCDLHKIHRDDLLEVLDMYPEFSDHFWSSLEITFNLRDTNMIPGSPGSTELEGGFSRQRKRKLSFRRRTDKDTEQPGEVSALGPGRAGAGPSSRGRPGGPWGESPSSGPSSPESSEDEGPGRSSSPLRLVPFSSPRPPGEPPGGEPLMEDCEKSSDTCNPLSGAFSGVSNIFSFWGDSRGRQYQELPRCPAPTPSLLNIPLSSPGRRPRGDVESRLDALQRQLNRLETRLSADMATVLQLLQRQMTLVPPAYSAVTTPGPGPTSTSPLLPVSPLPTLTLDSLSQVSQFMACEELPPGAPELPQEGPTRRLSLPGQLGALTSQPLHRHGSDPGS
Chain of Cytochrome P450 2D6 (P10635 whole entry): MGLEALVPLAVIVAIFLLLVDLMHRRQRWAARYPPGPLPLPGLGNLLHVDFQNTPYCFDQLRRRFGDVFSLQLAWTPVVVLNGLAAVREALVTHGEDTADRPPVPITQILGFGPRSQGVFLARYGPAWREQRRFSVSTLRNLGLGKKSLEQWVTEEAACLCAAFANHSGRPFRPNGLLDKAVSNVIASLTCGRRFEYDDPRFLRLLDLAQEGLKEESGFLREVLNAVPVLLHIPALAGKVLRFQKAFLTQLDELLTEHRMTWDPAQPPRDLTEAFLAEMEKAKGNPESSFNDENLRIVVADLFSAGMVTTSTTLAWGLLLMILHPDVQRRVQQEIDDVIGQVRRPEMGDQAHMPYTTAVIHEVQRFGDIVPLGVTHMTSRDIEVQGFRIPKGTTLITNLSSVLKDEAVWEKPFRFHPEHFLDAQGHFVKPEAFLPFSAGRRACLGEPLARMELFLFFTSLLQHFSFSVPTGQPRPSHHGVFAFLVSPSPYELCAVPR
Chain of Cytochrome P450 3A4 (P08684 whole entry): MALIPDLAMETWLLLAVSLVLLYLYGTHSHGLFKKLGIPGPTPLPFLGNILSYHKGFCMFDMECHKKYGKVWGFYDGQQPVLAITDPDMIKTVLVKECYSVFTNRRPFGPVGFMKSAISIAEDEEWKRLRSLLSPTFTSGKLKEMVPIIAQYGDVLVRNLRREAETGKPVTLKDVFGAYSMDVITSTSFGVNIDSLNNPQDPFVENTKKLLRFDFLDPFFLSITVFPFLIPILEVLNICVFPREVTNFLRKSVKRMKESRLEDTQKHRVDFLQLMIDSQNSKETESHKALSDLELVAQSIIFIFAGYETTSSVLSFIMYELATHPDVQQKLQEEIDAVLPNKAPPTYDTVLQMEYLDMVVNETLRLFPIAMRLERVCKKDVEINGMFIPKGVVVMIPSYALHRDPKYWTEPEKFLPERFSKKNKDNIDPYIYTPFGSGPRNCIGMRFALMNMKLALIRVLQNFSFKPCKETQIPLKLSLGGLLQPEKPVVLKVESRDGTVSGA
Chain of Cytochrome P450 2C9 (P11712 whole entry): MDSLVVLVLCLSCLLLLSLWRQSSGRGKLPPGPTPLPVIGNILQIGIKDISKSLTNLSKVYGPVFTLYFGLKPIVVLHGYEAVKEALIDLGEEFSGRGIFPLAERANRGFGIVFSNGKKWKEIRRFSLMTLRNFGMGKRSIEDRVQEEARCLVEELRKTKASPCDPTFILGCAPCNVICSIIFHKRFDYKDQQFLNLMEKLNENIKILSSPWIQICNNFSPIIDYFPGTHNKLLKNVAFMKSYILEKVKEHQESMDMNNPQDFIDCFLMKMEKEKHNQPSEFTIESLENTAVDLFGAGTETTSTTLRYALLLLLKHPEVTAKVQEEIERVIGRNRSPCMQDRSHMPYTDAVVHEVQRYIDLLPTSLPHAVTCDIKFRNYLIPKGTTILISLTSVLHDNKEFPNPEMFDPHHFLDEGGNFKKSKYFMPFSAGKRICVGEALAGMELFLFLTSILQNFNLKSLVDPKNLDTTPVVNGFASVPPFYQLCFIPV
Chain of Cytochrome P450 2C19 (P33261 whole entry): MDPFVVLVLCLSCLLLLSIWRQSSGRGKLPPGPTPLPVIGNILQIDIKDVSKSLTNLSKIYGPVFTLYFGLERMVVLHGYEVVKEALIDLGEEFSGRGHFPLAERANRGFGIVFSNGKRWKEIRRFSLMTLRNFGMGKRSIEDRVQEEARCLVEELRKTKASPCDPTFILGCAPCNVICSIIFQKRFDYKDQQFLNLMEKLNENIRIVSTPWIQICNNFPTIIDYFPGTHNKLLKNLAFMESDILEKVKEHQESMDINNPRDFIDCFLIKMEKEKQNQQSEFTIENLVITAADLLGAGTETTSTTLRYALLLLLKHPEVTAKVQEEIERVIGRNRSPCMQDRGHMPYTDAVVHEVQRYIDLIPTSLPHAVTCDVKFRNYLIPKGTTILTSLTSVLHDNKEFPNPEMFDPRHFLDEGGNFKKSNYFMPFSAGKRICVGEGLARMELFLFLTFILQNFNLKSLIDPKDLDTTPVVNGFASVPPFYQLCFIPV

Structure (SMILES) | Ratio IC50 [1] | IC50 [2] | IC50 [3] | remaining at 10 min, 3 µM [9] | remaining at 10 min, 3 µM [10] | remaining at 10 min, 3 µM [15] | IC50 [18] | inhibition [24] | inhibition [29] | also measured
CC1(C)CCc2cc(S(=O)(=O)N(CC(=O)O)C3(c4cccc(-c5cc(Cl)cc(Cl)c5)c4)CCC3)ccc2O1 |  |  |  | 70% | 79% | 77% | 40 nM | inactive | inactive | half-life [11]: 59.4 min; AUC [12]: 5.784 µM·h; clearance [13]: 169 mL/min/kg; Tmax [14]: 37.8 min; Cmax [16]: 941 nM; AUC [17]: 0.173 µM·h; Cmax [19]: 274 nM; half-life [20]: 79.8 min; Cmax [21]: 2860 nM; F [22]: 100%; bioavailability [23]: 88%; Vd [25]: 7.42 L/kg; half-life [26]: 34.8 min; Tmax [27]: 30 min; Activity [28]: 140%; AUC(0-inf) [30]: 1.52 µM·h
O=C(O)CN(C1(c2ccc(-c3ccccc3OC(F)(F)F)cc2)CCC1)S(=O)(=O)c1ccc(OC(F)F)cc1 |  |  |  | 100% | 78% | 100% |  | inactive |  | 
C[C@@H](c1ccc(-c2ccc(Cl)cc2Cl)cc1)N(CC(=O)O)S(=O)(=O)c1ccc(OC(F)F)cc1 |  |  | 18 nM |  |  |  |  |  |  | 

Now from value to molecule, other results behind:

Ratio IC50 [1] | IC50 [2] | IC50 [3] | remaining at 10 min, 3 µM [9] | remaining at 10 min, 3 µM [10] | remaining at 10 min, 3 µM [15] | IC50 [18] | inhibition [24] | inhibition [29] | Structure (SMILES) | also measured
5 | 100 nM | 19 nM |  |  |  |  |  |  | C[C@H](c1ccc(-c2ccc(Cl)cc2Cl)cc1)N(CC(=O)O)S(=O)(=O)c1ccc(OC(F)F)cc1 | 
4 | 60 nM | 17 nM | 100% | 80% |  |  |  |  | O=C(O)CN(Cc1cccc(-c2ccccc2OC(F)(F)F)c1)S(=O)(=O)c1ccc(OC(F)F)cc1 | IC50 [4]: 11000 nM; IC50 [5]: 40000 nM; IC50 [6]: 40000 nM; IC50 [7]: 30000 nM; IC50 [8]: 40000 nM
15 | 88 nM | 6 nM |  |  |  | 146 nM | inactive | inactive | O=C(O)CN(C1(c2ccc(-c3ccc(Cl)cc3Cl)cc2)CCC1)S(=O)(=O)c1ccc(OC(F)F)cc1 | Ratio IC50 [31]: 24
